Reference: ChEMBL document CHEMBL3627671, “Novel derivatives of nitro-substituted salicylic acids: Synthesis, antimicrobial activity and cytotoxicity” (Bioorg Med Chem, 2015)
Converted amounts (≈) assume the structure as drawn.

Assays:
Format in all cases: functional
[1] = system: Pseudomonas aeruginosa; assay: Antibacterial activity against Pseudomonas aeruginosa CCM 1961 after 24 hrs by microdilution broth method; details: CCM 1961, 24 h
How it was run: (§1)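 Mueller-Hinton broth microdilution (modified M07-A07), pH 7.4 (±0.2). Compounds dissolved in DMSO, tested at final 500 to 0.49 µmol/L. Inoculum in sterile water matched to 0.5 McFarland. Incubated in the dark, humid atmosphere, 35 °C, read at 24 and 48 h visually and at 540 nm. MIC taken as ≥95% growth reduction (IC95) versus control.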

[2] = system: Lichtheimia corymbifera; assay: Antifungal activity against Absidia corymbifera 272 after 24 hrs by microdilution broth method; details: Lichtheimia corymbifera, 272, 24 h
How it was run: (§2)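 CLSI M27-A3 broth microdilution in RPMI 1640 with glutamine, buffered to pH 7.0 with MOPS; DMSO diluent. Yeast inoculum 5 × 10^3 ± 0.2 CFU/mL. Moulds grown on Sabouraud agar 3–10 days before spore harvest, final inoculum 0.5-5 × 10^4 CFU/mL, checked in a Bürker chamber. Incubated dark, humid, 35 °C, read at 24 and 48 h visually and at 540 nm. MIC taken as ≥80% (yeasts) or ≥50% (filamentous) growth reduction versus control.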

[3] = system: Klebsiella pneumoniae; assay: Antibacterial activity against Klebsiella pneumoniae D 11750/08 after 24 hrs by microdilution broth method; details: D 11750/08, 24 h; how it was run: as §1
[4] = system: Mycobacterium avium; assay: Antimycobacterial activity against Mycobacterium avium 330/80 after 21 days; details: 330/80, 504 h
[5] = system: Enterococcus sp.; assay: Antibacterial activity against Enterococcus sp. J 14365/08 after 24 hrs by microdilution broth method; details: J 14365/08, 24 h; how it was run: as §1
[6] = system: Klebsiella pneumoniae; assay: Antibacterial activity against ESBL-positive Klebsiella pneumoniae J 14368/08 after 48 hrs by microdilution broth method; details: J 14368/08, 48 h; how it was run: as §1
[7] = system: Mycobacterium kansasii; assay: Antimycobacterial activity against Mycobacterium kansasii 235/80 after 7 days; details: 235/80, 168 h
How it was run: (§3)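 Šula's semisynthetic medium micromethod at 37 °C, read after 7, 14 and 21 days. The 1.0 McFarland suspension was diluted 10^-4. MIC determined. 6509/96 is a clinical isolate.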

[8] = system: Escherichia coli; assay: Antibacterial activity against Escherichia coli CCM4517 after 48 hrs by microdilution broth method; details: CCM4517, 48 h; how it was run: as §1
[9] = system: Staphylococcus aureus; assay: Antibacterial activity against Staphylococcus aureus CCM 4516/08 after 24 hrs by microdilution broth method; details: CCM 4516/08, 24 h
[10] = system: Trichophyton mentagrophytes; assay: Antifungal activity against Trichophyton mentagrophytes 445 after 24 hrs by microdilution broth method; details: Trichophyton mentagrophytes, 445, 24 h
[11] = system: Staphylococcus epidermidis; assay: Antibacterial activity against Staphylococcus epidermidis H 6966/08 after 48 hrs by microdilution broth method; details: H 6966/08, 48 h; how it was run: as §1
[12] = system: Mycobacterium tuberculosis; assay: Antimycobacterial activity against Mycobacterium tuberculosis H37Rv 331/88 after 21 days; details: H37Rv 331/88, 504 h
[13] = system: Staphylococcus aureus; assay: Antibacterial activity against methicillin-resistant Staphylococcus aureus H 5996/08 after 24 hrs by microdilution broth method; details: H 5996/08, 24 h
[14] = system: Mycobacterium kansasii; assay: Antimycobacterial activity against Mycobacterium kansasii 6509/96 after 7 days; details: 6509/96, 168 h; how it was run: as §3
[15] = system: Staphylococcus aureus; assay: Antibacterial activity against Staphylococcus aureus CCM 4516/08 after 48 hrs by microdilution broth method; details: CCM 4516/08, 48 h
[16] = system: Mycobacterium kansasii; assay: Antimycobacterial activity against Mycobacterium kansasii 235/80 after 21 days; details: 235/80, 504 h; how it was run: as §3
[17] = system: Candida albicans; assay: Antifungal activity against Candida albicans ATCC 44859 after 24 hrs by microdilution broth method; details: ATCC 44859, 24 h; how it was run: as §2
[18] = system: Nakaseomyces glabratus; assay: Antifungal activity against Candida glabrata 20/I after 24 hrs by microdilution broth method; how it was run: as §2
[19] = system: Mycobacterium kansasii; assay: Antimycobacterial activity against Mycobacterium kansasii 6509/96 after 14 days; details: 6509/96, 336 h; how it was run: as §3
[20] = system: Trichosporon asahii; assay: Antifungal activity against Trichosporon asahii 1188 after 48 hrs by microdilution broth method; details: Trichosporon asahii, 1188, 48 h; how it was run: as §2
[21] = system: Staphylococcus aureus; assay: Antibacterial activity against methicillin-resistant Staphylococcus aureus H 5996/08 after 48 hrs by microdilution broth method; details: H 5996/08, 48 h
[22] = system: Candida tropicalis; assay: Antifungal activity against Candida tropicalis 156 after 48 hrs by microdilution broth method; details: Candida tropicalis, 156, 48 h; how it was run: as §2
[23] = system: Pseudomonas aeruginosa; assay: Antibacterial activity against Pseudomonas aeruginosa CCM 1961 after 48 hrs by microdilution broth method; details: CCM 1961, 48 h; how it was run: as §1
[24] = system: Trichosporon asahii; assay: Antifungal activity against Trichosporon asahii 1188 after 24 hrs by microdilution broth method; details: Trichosporon asahii, 1188, 24 h; how it was run: as §2
[25] = system: Mycobacterium kansasii; assay: Antimycobacterial activity against Mycobacterium kansasii 6509/96 after 21 days; details: 6509/96, 504 h; how it was run: as §3
[26] = system: Mycobacterium avium; assay: Antimycobacterial activity against Mycobacterium avium 330/80 after 14 days; details: 330/80, 336 h
[27] = system: Enterococcus sp.; assay: Antibacterial activity against Enterococcus sp. J 14365/08 after 48 hrs by microdilution broth method; details: J 14365/08, 48 h; how it was run: as §1
[28] = system: Mycobacterium tuberculosis; assay: Antimycobacterial activity against Mycobacterium tuberculosis H37Rv 331/88 after 14 days; details: H37Rv 331/88, 336 h
[29] = system: Escherichia coli; assay: Antibacterial activity against Escherichia coli CCM4517 after 24 hrs by microdilution broth method; details: CCM4517, 24 h; how it was run: as §1
[30] = system: Candida tropicalis; assay: Antifungal activity against Candida tropicalis 156 after 24 hrs by microdilution broth method; details: Candida tropicalis, 156, 24 h; how it was run: as §2
[31] = system: Nakaseomyces glabratus; assay: Antifungal activity against Candida glabrata 20/I after 48 hrs by microdilution broth method; how it was run: as §2
[32] = system: Pichia kudriavzevii; assay: Antifungal activity against Candida krusei E28 after 24 hrs by microdilution broth method; details: E28, 24 h; how it was run: as §2
[33] = system: Staphylococcus epidermidis; assay: Antibacterial activity against Staphylococcus epidermidis H 6966/08 after 24 hrs by microdilution broth method; details: H 6966/08, 24 h; how it was run: as §1
[34] = system: Aspergillus fumigatus; assay: Antifungal activity against Aspergillus fumigatus 231 after 24 hrs by microdilution broth method; details: Aspergillus fumigatus, 231, 24 h; how it was run: as §2
[35] = system: Trichophyton mentagrophytes; assay: Antifungal activity against Trichophyton mentagrophytes 445 after 48 hrs by microdilution broth method; details: Trichophyton mentagrophytes, 445, 48 h
[36] = system: Klebsiella pneumoniae; assay: Antibacterial activity against Klebsiella pneumoniae D 11750/08 after 48 hrs by microdilution broth method; details: D 11750/08, 48 h; how it was run: as §1
[37] = system: Mycobacterium kansasii; assay: Antimycobacterial activity against Mycobacterium kansasii 235/80 after 14 days; details: 235/80, 336 h; how it was run: as §3
[38] = system: Lichtheimia corymbifera; assay: Antifungal activity against Absidia corymbifera 272 after 48 hrs by microdilution broth method; details: Lichtheimia corymbifera, 272, 48 h; how it was run: as §2
[39] = system: Candida albicans; assay: Antifungal activity against Candida albicans ATCC 44859 after 48 hrs by microdilution broth method; details: ATCC 44859, 48 h; how it was run: as §2
[40] = system: Aspergillus fumigatus; assay: Antifungal activity against Aspergillus fumigatus 231 after 48 hrs by microdilution broth method; details: Aspergillus fumigatus, 231, 48 h; how it was run: as §2
[41] = system: Klebsiella pneumoniae; assay: Antibacterial activity against ESBL-positive Klebsiella pneumoniae J 14368/08 after 24 hrs by microdilution broth method; details: J 14368/08, 24 h; how it was run: as §1
[42] = system: Pichia kudriavzevii; assay: Antifungal activity against Candida krusei E28 after 48 hrs by microdilution broth method; details: E28, 48 h; how it was run: as §2

With `O=C(Nc1cccc(I)c1)c1cc([N+](=O)[O-])ccc1O` the MIC [1] was greater than 500 µM, the MIC [2] was 500 µM (≈ 192 µg/mL) and the MIC [3] was greater than 500 µM. The MIC [4] was 125 µM (≈ 48 µg/mL), the MIC [5] was 250 µM (≈ 96 µg/mL) and the MIC [6] was greater than 500 µM. The MIC [7] was 16 µM (≈ 6.15 µg/mL), the MIC [8] was greater than 500 µM and the MIC [9] was 31.2 µM (≈ 12 µg/mL). It also gave an MIC [10] of 125 µM (≈ 48 µg/mL), an MIC [11] of 31.2 µM (≈ 12 µg/mL) and an MIC [12] of 16 µM (≈ 6.15 µg/mL). It also gave an MIC [13] of 31.2 µM (≈ 12 µg/mL), an MIC [14] of 32 µM (≈ 12.3 µg/mL) and an MIC [15] of 31.2 µM (≈ 12 µg/mL). It also gave an MIC [16] of 62.5 µM (≈ 24 µg/mL), an MIC [17] of 500 µM (≈ 192 µg/mL) and an MIC [18] of 500 µM (≈ 192 µg/mL). For the same molecule, the MIC [19] was 62.5 µM (≈ 24 µg/mL), the MIC [20] was 500 µM (≈ 192 µg/mL) and the MIC [21] was 31.2 µM (≈ 12 µg/mL). For the same molecule, the MIC [22] was 500 µM (≈ 192 µg/mL), the MIC [23] was greater than 500 µM and the MIC [24] was 250 µM (≈ 96 µg/mL). The MIC [25] was 62.5 µM (≈ 24 µg/mL), the MIC [26] was 125 µM (≈ 48 µg/mL) and the MIC [27] was greater than 500 µM. The MIC [28] was 16 µM (≈ 6.15 µg/mL), the MIC [29] was greater than 500 µM and the MIC [30] was 500 µM (≈ 192 µg/mL). The MIC [31] was 500 µM (≈ 192 µg/mL), the MIC [32] was 500 µM (≈ 192 µg/mL) and the MIC [33] was 31.2 µM (≈ 12 µg/mL). For the same molecule, the MIC [34] was 250 µM (≈ 96 µg/mL), the MIC [35] was 125 µM (≈ 48 µg/mL) and the MIC [36] was greater than 500 µM. For the same molecule, the MIC [37] was 32 µM (≈ 12.3 µg/mL), the MIC [38] was greater than 500 µM and the MIC [39] was greater than 500 µM. It also gave an MIC [40] of 250 µM (≈ 96 µg/mL), an MIC [41] greater than 500 µM and an MIC [42] of 500 µM (≈ 192 µg/mL).
In the case of `O=C(Nc1ccc([N+](=O)[O-])c(C(F)(F)F)c1)c1cccc([N+](=O)[O-])c1O`, the MIC [4] is reported as 500 µM (≈ 186 µg/mL), the MIC [7] is reported as 32 µM (≈ 11.9 µg/mL) and the MIC [12] is reported as 16 µM (≈ 5.94 µg/mL). For the same molecule, the MIC [14] was 32 µM (≈ 11.9 µg/mL), the MIC [16] was 125 µM (≈ 46.4 µg/mL) and the MIC [19] was 62.5 µM (≈ 23.2 µg/mL). For the same molecule, the MIC [25] was 62.5 µM (≈ 23.2 µg/mL), the MIC [26] was 250 µM (≈ 92.8 µg/mL) and the MIC [28] was 16 µM (≈ 5.94 µg/mL). For the same molecule, the MIC [37] was 62.5 µM (≈ 23.2 µg/mL).
